The campaign covered roughly 220,000 compounds. About 630 (0.29%) were called active. The entries come from a sample that favours actives as a whole. Unmarked numbers belong to inactive results.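 The calls were made as follows: active = activation above its plate's cutoff, the mean activation of the plate's test wells plus 3 SD (cut at about 12% in these data); inactive = the rest.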
These compounds were tested against Mucolipin-3 (Homo sapiens) (UniProt Q8TDD5) (assay: activators of mucolipin-3 cation channel – cell-based, HEK293 TRPML3-YFP, Fluo-8 calcium fluorescence, 3 µM, primary screen (AID 1448;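 also: 0% = DMSO only wells and 100% = carbachol wells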)). Conditions: at 3 µM, stronger effect = higher value, 100% = the carbachol control signal.
Method in brief: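 Test system: TRPML3-YFP stable HEK293 cells. Doses: single point at 3 µM. Incubation: dye loading 1 h 37 °C then 30 min ambient, 125 s read. Signal: Fluo-8 calcium dye fluorescence, ex 470-495, em 515-575 nm. Measure: percent activation from peak-to-basal fluorescence ratio, scaled between DMSO and carbachol.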

Chain of Mucolipin-3 (Homo sapiens) (Q8TDD5 whole entry, looked up): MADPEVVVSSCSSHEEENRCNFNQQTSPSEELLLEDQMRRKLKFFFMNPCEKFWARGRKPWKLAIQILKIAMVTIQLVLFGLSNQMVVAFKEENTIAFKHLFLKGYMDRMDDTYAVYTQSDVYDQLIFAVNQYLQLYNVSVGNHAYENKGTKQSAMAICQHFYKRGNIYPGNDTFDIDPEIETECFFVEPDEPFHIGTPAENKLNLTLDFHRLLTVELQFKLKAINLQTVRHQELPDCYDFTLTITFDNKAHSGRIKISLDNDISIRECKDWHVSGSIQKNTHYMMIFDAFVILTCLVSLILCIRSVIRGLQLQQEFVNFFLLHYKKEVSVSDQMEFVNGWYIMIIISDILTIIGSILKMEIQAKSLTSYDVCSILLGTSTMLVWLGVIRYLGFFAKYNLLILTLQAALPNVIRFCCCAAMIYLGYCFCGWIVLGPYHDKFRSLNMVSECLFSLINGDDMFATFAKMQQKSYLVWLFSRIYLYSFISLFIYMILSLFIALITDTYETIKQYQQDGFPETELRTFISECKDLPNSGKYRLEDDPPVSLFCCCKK

SMILES	activation
COc1cccc(NC(=O)CN2CCN(c3nc(-c4cccc(OC)c4)cs3)CC2)c1	0.54%
Cc1onc(-c2ccccc2)c1C(=O)NNC(=S)NC(=O)c1ccc(F)cc1	1.79%
CC1=C(C)CC2C(=O)N(c3cccc4ccccc34)C(=O)C2C1 (stereo not drawn)	0.86%
CCn1c(CSc2ncccn2)nnc1SCC(=O)N1c2ccccc2CC1C (stereo not drawn)	-0.71%
COC(=O)c1ccccc1N=Nc1c(C)[nH][nH]c1=O	0.25%
O=C(NC(Nc1nc2ccc([N+](=O)[O-])cc2s1)(C(F)(F)F)C(F)(F)F)c1ccccc1	13% (active)
OCC(O)CN(c1ccccc1)c1ccccc1 (stereo not drawn)	0.25%
O=C(COC(=O)c1ccc(NS(=O)(=O)c2cccs2)cc1O)Nc1ccc(F)cc1	0.82%
CCOC(=O)N1CCN(C(=O)CN(c2ccc(C)c(C)c2)S(=O)(=O)c2ccccc2)CC1	0.07%
Cc1sc2nc(CC(N)=O)[nH]c(=O)c2c1-c1ccccc1	0.25%
Cc1cccc(C)c1N1CCN(S(=O)(=O)N2CCCCC2)CC1	57.5% (active)
COc1ccc(N(Cc2ccccc2)S(=O)(=O)c2cccc(C(=O)O)c2)cc1	0.34%
CCOC(=O)c1c(-c2ccccc2)csc1NC(=S)NC(=O)c1ccccc1	-0.33%
COc1ccc(S(=O)(=O)N2CCCC2)c(C)c1C	13.3% (active)
CCC(C)(C)c1ccc(OCC(=O)N(C)C)c(C(C)(C)CC)c1	0.49%
O=C1NCC(=O)N(Cc2ccccc2)/C1=C/c1ccccc1	1.86%
Cc1cccc(CSc2ccc(-c3cccs3)nn2)c1	0.19%
CCOc1ccc(NC(=O)NNC(=O)c2ccc(Cl)cc2Cl)cc1	0.56%
O=C(Cc1c(F)cccc1Cl)Nc1ncc([N+](=O)[O-])s1	10.9%
NS(=O)(=O)c1ccc(NC(=S)NNC(=O)c2cccs2)cc1	-0.19%
COCCNC(=S)N1CCN(C)CC1	0.99%
Cn1c(SCC(=O)c2ccc(F)cc2)nnc1-c1ccccn1	-0.33%
CCN(CC)S(=O)(=O)c1cc([N+](=O)[O-])ccc1N=Nc1c(O)n(C)c2ccccc12	0.98%
Oc1ccc2ccc3cccc[n+]3c2c1	14.6% (active)

SMILES	activation
c1csc(-c2nnc(COc3ccc4c(c3)OCO4)o2)c1	0.41%
CC(=O)Oc1ccccc1C(=O)Nc1ncc([N+](=O)[O-])s1	16.7% (active)
Cc1ccc(C2=N/C(=C\c3ccc(OS(=O)(=O)c4ccc(C)cc4)cc3)C(=O)O2)cc1	0.55%
O=C(NCc1cccnc1)C(=O)Nc1nc(-c2ccccc2)cs1	0.51%
NS(=O)(=O)c1ccc(NC(=O)COC(=O)c2ccc(Cl)nc2)cc1	0.29%
CCc1c(C)nc2c(-c3ccccc3)c(C)nn2c1Nc1ccc(NC(C)=O)cc1	-0.72%
Cc1ccc(NC(=O)CN(C)CC(=O)Nc2cccc(F)c2)cc1[N+](=O)[O-]	4.13%
CC(/C=C/c1ccco1)=N/NC(=O)C1COc2ccccc2O1 (stereo not drawn)	1.2%
Cc1cccc(C)c1N1CCN(S(=O)(=O)N2CCOCC2)CC1	1.69%
CCN(C(=O)Cc1nc(N)n[nH]1)C1(C(=O)Nc2ccccc2)CCCCC1	-0.28%
CCN1/C(=C/c2ccc3ccc(C)cc3[n+]2CC)Sc2ccccc21	12.7% (active)
COc1ccc(C(=O)NC(=S)NNC(=O)c2c(-c3ccccc3)noc2C)cc1	31.2% (active)
c1ccc2c(CSCc3nc4ccccc4[nH]3)cccc2c1	0.61%
CCOC(=O)CC1C(=O)NCCN1c1nc2c(C)cccn2c(=O)c1/C=C1\SC(=S)N(C(C)CC)C1=O (stereo not drawn)	11.9% (active)
O=C(CSc1nncn1-c1cccnc1)N1CCOCC1	0.63%
COc1cccc2c(=O)n(CC(=O)N3CCCCCC3)ccc12	0.82%
Nc1scc[n+]1Cc1cccc2cccnc12	0.56%
NNC(=O)c1cccc(COCC(F)(F)C(F)F)c1	0.05%
O=C(Nc1nc2ccc([N+](=O)[O-])cc2s1)c1ccncc1	1.14%
O=C(NC(CC(=O)N1CCN(c2ccccc2)CC1)c1ccccc1)c1ccccc1Cl (stereo not drawn)	-0.24%
CCS(=O)(=O)Nc1ccc(C2=NN(C(C)=O)C(c3cccs3)C2)cc1 (stereo not drawn)	0.2%
COc1ccc(Cl)cc1N(CC(=O)N1CCCCC1)S(C)(=O)=O	56.7% (active)
Cc1sc2ncnc(Sc3nc4ccccc4s3)c2c1C	0.98%
COCc1cc(=O)[nH]c(SC)n1	0.74%

SMILES	activation
CC1=CC(C)(C)N(C(=O)CSc2nccn2C)c2cc(C)ccc21	-1.12%
COc1ccc(C(=O)NC(=S)NNC(=O)CCc2ccccc2)cc1	2.05%
CN(Cc1cc2cc(F)ccc2[nH]1)Cc1nc(-c2cnccn2)no1	0.76%
COc1ccc(-c2noc(-c3ccc(C)cc3)n2)cc1	1.08%
CCN(CC)S(=O)(=O)c1ccc(C)c(NC(=O)COc2ccc(Br)cc2Cl)c1	0.13%
CCOCC(=O)Nc1ncc(S(=O)(=O)c2ccc([N+](=O)[O-])cc2)s1	2.38%
CN(CC(=O)Nc1cccc(F)c1)CC(=O)Nc1cccc([N+](=O)[O-])c1	26.9% (active)
Cc1cccc(NC(=O)CN2C(=O)c3ccccc3C2=O)c1C	1.15%
CC(C)Cc1nc(Cl)c(C#N)c2c1CCC2	-0.84%
CCOc1cc(/C=C2/C(=N)N3OC(C)=CC3=NC2=O)ccc1OC	0.9%
COc1cc(NC(=O)c2cccnc2SC)cc(OC)c1	-0.28%
CCc1ccc2ncc(C(=O)c3ccccc3)c(N3CCOCC3)c2c1	-0.05%
CCN1CCN(c2nc(Nc3cccc(F)c3)nc(N)c2[N+](=O)[O-])CC1	0.34%
O=C(c1cccc(F)c1)N1CCN(c2ccc([N+](=O)[O-])c3cccnc23)CC1	0.25%
Cc1cccc(OCC(=O)NC(=S)Nc2ccccc2N2CCOCC2)c1	0.19%
CC(CC(=O)C1C(C)C=CCC1(C)C)NNC(N)=O (stereo not drawn)	0.6%
CC1=CC(C)(C)N(C(=O)CSc2nnc(-c3ccccc3)o2)c2ccc(C)cc21	23.2% (active)
Cc1cc2c(cc1C)N(C(=O)CN1C(=O)c3ccccc3C1=O)C(C)(C)c1ssc(=S)c1-2	81.4% (active)
CC1(C)CCCC2=C1CC1C(=O)N(c3ccccc3)C(=O)C1C2 (stereo not drawn)	22.9% (active)
O=c1[nH]c2c(c(=O)n1Cc1ccccc1)CCC2	0.43%
CCn1c(SCC(=O)Nc2nccs2)nnc1-c1ccco1	0.4%
COc1ccc(Cl)cc1N(CC(=O)N/N=C/c1ccc(OCC(N)=O)cc1)S(C)(=O)=O	0.86%
CC(=O)OC(C)C[N+](C)(C)C (stereo not drawn)	78.4% (active)
CCC(C)(C)NC(=O)C(c1ccc(O)cc1)N(C(=O)Cn1nnc2ccccc21)c1ccc(NC(C)=O)cc1 (stereo not drawn)	0.14%

SMILES	activation
Cc1nn(C)cc1N1C(=O)c2cccc3c(N)ccc(c23)C1=O	16.9% (active)
CCN(CC)S(=O)(=O)c1ccc2c3c(cccc13)C(=O)S2	12.9% (active)
O=S(=O)(Nc1ccccc1N1CCOCC1)c1ccc(Cl)s1	98.9% (active)
CCOc1cc(/C=C(\C#N)c2nc(-c3cccs3)c(NC(C)=O)s2)ccc1O	9.68%
CCN1/C(=C/C(=S)Nc2ccccc2)Sc2ccccc21	-0.23%
O=C1/C(=C/c2cccs2)SC(=S)N1C1CCS(=O)(=O)C1 (stereo not drawn)	0.54%
O=C(NCCN1CCOCC1)c1ccc2c(c1)N(Cc1ccc(Cl)cc1)CCS2	0.23%
Cc1ccnc(NC(=O)c2ccc(Cl)c([N+](=O)[O-])c2)c1	0.05%
CC1CCCC(C)N1C(=O)CN1CCN(c2nc(-c3ccc(F)cc3)cs2)CC1 (stereo not drawn)	12.9% (active)
CCCC(=O)Nc1cccc(NC(=S)NC(=O)C(C)Oc2ccc(Cl)cc2Cl)c1 (stereo not drawn)	0.1%
CCOc1ccc(S(=O)(=O)N2CCCCCC2)c2ccccc12	101% (active)
O=C(CSc1nnc2n1CCCN2)c1ccccc1	0.51%
O=C(CN1CCN(C(=S)NC2CCCC2)CC1)Nc1ccc(Oc2ccccc2)cc1	3.02%
COCCNC(=O)C(OC(=O)c1cccs1)c1ccc(F)cc1 (stereo not drawn)	0.35%
CC(=O)c1ccc(-c2ccc(Cn3c(C)nc4cc(N)c(C)nc43)cc2)cc1	0.69%
Cc1nn(-c2cc(Cl)ccc2N)c(=O)c2ccccc12	0.26%
COc1ccc(NC(=O)Cn2c(=O)n(Cc3ccco3)c(=O)c3ccccc32)cc1	0.61%
COc1ccc(-c2cn(-c3ccc(OC)cc3)c(=S)[nH]2)cc1	0.32%
S=c1nc(C23CC4CC(CC(C4)C2)C3)nc2sccn12	0.26%
COc1ccc(-c2noc(CSc3ccc(C)cc3)n2)cc1	0.35%
O=S(=O)(c1cccc2nonc12)N1CCN(c2cccc(Cl)c2)CC1	0.52%

Reference: PubChem BioAssay AID1448 (The Scripps Research Institute Molecular Screening Center, 2008)
